{"source": "ChEMBL document CHEMBL3227935", "about": "“Mapping the dopamine receptor. 2. Features derived from modifications in the rings A/B region of the neuroleptic butaclamol” (J Med Chem, 1979)", "key": {"[1]": {"assay": "Dissociation constant, pKa of the compound", "format": "physicochemical"}, "[2]": {"test_system": "Rattus norvegicus", "assay": "Induction of catalepsy in Sprague-Dawley rat at 5 mg/kg, ip measured after 1 to 24 hrs relative to control", "format": "organism-based", "design": "dose 5 mg/kg, route intraperitoneal", "conditions": "in vivo", "how_it_was_run": "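Male rats (160-180 g), groups of six, given 5 mg/kg ip. Catalepsy scored at 1, 2, 4, 6 and 24 h using stages III and IV of Wirth et al. The highest mean cataleptic score is expressed as percent of the maximum attainable score.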"}, "[3]": {"test_system": "Rattus norvegicus", "assay": "Neuroleptic activity in ip dosed Sprague-Dawley rat assessed as failure in active avoidance response measured within 30 mins", "format": "functional", "conditions": "0.5 h", "how_it_was_run": "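Male rats (250-400 g) trained in a three-chamber discrimination box to move to a lighted exit within 10 s or receive shock. Before dosing, a two-trial control session in groups of six or more. Graded ip doses, then ten trials 30 min later. Mean failures to leave before shock are taken as percent of trials. ED50 gives 50% failure, by Litchfield-Wilcoxon.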"}, "[4]": {"test_system": "Rattus norvegicus", "assay": "Neuroleptic activity in ip dosed Sprague-Dawley rat assessed as inhibition of d-amphetamine sulfate-induced stereotyped behavior measured every 15 mins for 4 hrs", "format": "functional", "conditions": "read-out: MED", "how_it_was_run": "(§1)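 Male rats (160-180 g), groups of four or more, given d-amphetamine 10 mg/kg ip, then graded ip doses of compound or vehicle 15 min later (highest 20 mg/kg). Behavior scored every 15 min over 4 h: 0 normal, 1 excited, 2 stereotyped. MED is the lowest dose antagonizing all amphetamine effects for the whole period.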"}, "[5]": {"test_system": "Rattus norvegicus", "assay": "Neuroleptic activity in ip dosed Sprague-Dawley rat assessed as protection against epinephrin bitartrate-induced mortality measured over 24 hrs", "format": "functional", "how_it_was_run": "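Groups of six or more male Sprague–Dawley rats (220–250 g) received graded ip doses. Epinephrine bitartrate, 0.25 mg/kg iv, lethal to untreated rats, was injected 1 h later. Deaths were counted over 24 h. Protective ED50 (mg/kg, ip) is the dose that saved 50% of rats, calculated by Litchfield–Wilcoxon.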"}, "[6]": {"species": "Mus musculus", "assay": "Induction of taming effect in Swiss albino mouse assessed as reduction of isolation-induced fighting behavior measured after 0.5 to 3 hrs", "format": "functional", "how_it_was_run": "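Male albino mice (14-16 g) isolated 4-5 weeks, then paired in one cage for 5 min. A morning control session confirmed maximal fighting in both members of each pair. Compounds given ip, with retesting at 30 min and 3 h. All-or-none read-out: effective if no fighting occurred in the 5-min observation. ED50 (mg/kg, ip) is the dose abolishing fighting in 50% of pairs, by Litchfield-Wilcoxon.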"}, "[7]": {"test_system": "Rattus norvegicus", "assay": "Neuroleptic activity in Sprague-Dawley rat assessed as inhibition of d-amphetamine sulfate-induced stereotyped behavior at 20 mg/kg, ip measured every 15 mins for 4 hrs", "format": "functional, organism-based", "design": "dose 20 mg/kg", "how_it_was_run": "as §1"}}, "note": "Calls of active or inactive are those of the source. The calls are words filed in the database; no cut-off is given here."}
{"smiles": "CC(C)(C)[C@@]1(O)CCN2C[C@@H]3c4ccccc4CCc4cccc(c43)[C@H]2C1", "values": [{"measurement": "pKa", "setting": "[1]", "result": 5.9}, {"measurement": "%max", "setting": "[2]", "result": 60, "unit": "%"}, {"measurement": "ED50", "setting": "[3]", "result": 0.64, "unit": "mg/kg"}, {"measurement": "minimal effective dose", "setting": "[4]", "result": 0.62, "unit": "mg/kg"}, {"measurement": "ED50", "setting": "[5]", "result": 15, "unit": "mg/kg"}, {"measurement": "ED50", "setting": "[6]", "result": 1.9, "unit": "mg/kg"}]}
{"smiles": "CC(C)(C)C1(O)CCN2C[C@H]3Cc4ccccc4Cc4cccc(c43)C2C1", "note": "(stereo not given in full)", "values": [{"measurement": "inhibition", "setting": "[7]", "result": "inactive"}]}
{"smiles": "CC(C)(C)C1(O)CCN2C[C@H]3Cc4ccccc4Cc4cccc(c43)[C@@H]2C1", "note": "(relative stereo)", "values": [{"measurement": "%max", "setting": "[2]", "result": 45, "unit": "%"}, {"measurement": "ED50", "setting": "[3]", "result": 1, "unit": "mg/kg"}, {"measurement": "minimal effective dose", "setting": "[4]", "result": 0.62, "unit": "mg/kg"}, {"measurement": "ED50", "setting": "[5]", "result": 10, "unit": "mg/kg"}, {"measurement": "ED50", "setting": "[6]", "result": 2, "unit": "mg/kg"}]}
{"smiles": "CC(C)(C)C1(O)CCN2C[C@H]3CCc4ccccc4-c4cccc(c43)[C@@H]2C1", "note": "(relative stereo)", "values": [{"measurement": "inhibition", "setting": "[7]", "result": "inactive"}]}
{"smiles": "CC(C)(C)C1(O)CCN2C[C@H]3CCc4ccccc4-c4cccc(c43)[C@H]2C1", "note": "(relative stereo)", "values": [{"measurement": "inhibition", "setting": "[7]", "result": "inactive"}]}
{"smiles": "CC(C)(C)C1(O)CCN2C[C@H]3Cc4ccccc4Cc4cccc(c43)[C@H]2C1", "note": "(relative stereo)", "values": [{"measurement": "inhibition", "setting": "[7]", "result": "inactive"}]}
